RGS4 inh: RGS4 inhibitors, primary screen, cell-based, HEK293 M3R inducible RGS4, calcium flux. B-score at 10 µM. Regulator of G-protein signaling 4 (Homo sapiens), P49798. 310,000 compounds, 0.45% hits. AID 463165, 2010. Fluo-4 calcium flux; active compounds read high; triggered by carbachol at its EC20;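 active = B-score, a plate-corrected calcium signal, over three deviations above library mean, with baseline fluorescence within five deviations of library mean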;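 also: RGS4 expression induced by doxycycline in cells with stable M3 receptor; B-score is computed from the integrated fluorescence ratio over baseline after carbachol; higher B-score means a larger calcium signal and so more RGS4 inhibition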
Target sequence (P49798 whole entry, looked up): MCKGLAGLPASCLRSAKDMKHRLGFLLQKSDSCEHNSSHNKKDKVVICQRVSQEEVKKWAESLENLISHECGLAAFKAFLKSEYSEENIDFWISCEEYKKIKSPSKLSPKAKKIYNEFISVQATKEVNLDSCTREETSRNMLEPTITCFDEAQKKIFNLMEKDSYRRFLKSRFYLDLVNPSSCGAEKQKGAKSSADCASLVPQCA
MrgX1 agonist: agonists of human MrgX1 receptor, primary screen, HEK293 cells, Fluo-4 calcium flux | Fluo-4 calcium fluorescence, agonist mode; active compounds read high | Mas-related G-protein coupled receptor member X1 (Homo sapiens), Q96LB2 | 310,000 compounds, 0.44% hits | B-score at 10 µM;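 active = calcium response B-score plate-corrected fluorescence ratio at least 3 library SD, with starting fluorescence B-score inside 5 SD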
Target sequence (Q96LB2 whole entry, looked up): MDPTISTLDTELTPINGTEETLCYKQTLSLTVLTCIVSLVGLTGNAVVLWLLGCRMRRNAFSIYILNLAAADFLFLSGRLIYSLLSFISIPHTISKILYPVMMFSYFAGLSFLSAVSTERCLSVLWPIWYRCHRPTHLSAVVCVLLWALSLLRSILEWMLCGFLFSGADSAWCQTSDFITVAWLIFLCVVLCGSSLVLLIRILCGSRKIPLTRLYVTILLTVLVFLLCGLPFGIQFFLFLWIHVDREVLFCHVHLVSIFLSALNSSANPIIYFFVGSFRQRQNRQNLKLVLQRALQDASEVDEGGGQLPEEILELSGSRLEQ
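Test system: Stable human MrgX1 HEK293 cell line | Schedule: Overnight plating before 1 h dye loading | Read-out basis: Baseline-normalised fluorescence change ratio, B-scored | Detection: Kinetic calcium dye fluorescence, Fluo-4 NW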
MrgX1 allo act: positive allosteric modulators of MrgX1, primary screen, HEK293 cells, Fluo-4 calcium flux. 310,000 compounds, 0.63% hits. Mas-related G-protein coupled receptor member X1 (Homo sapiens), Q96LB2. B-score at 10 µM. FDSS; active compounds read high;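 active = plate-corrected calcium response at least 3 library SD above typical, normal starting fluorescence, not activating the receptor alone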;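 also: compound read alongside a low EC10 to EC30 dose of BAM8-22 agonist; peak minus trough fluorescence over baseline measured at the second addition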
RGS4 pot: RGS4 potentiators or activators, primary screen, cell-based, HEK293 M3R inducible RGS4, calcium flux | carbachol calcium flux Fluo4; active compounds read low | B-score at 10 µM | 310,000 compounds, 0.92% hits | AID 463111, 2010;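 active = B-score of the integrated calcium signal more than 4 SD below the library mean, with starting fluorescence not abnormally high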;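 also: negative B-score means reduced calcium response which marks RGS4 activation or potentiation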
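Detection: kinetic calcium fluorescence imaging with Fluo4-AM dye, 2 µM / Material: HEK293 cells with stable M3R and inducible RGS4 / Schedule: recording 10 s baseline at 1 Hz, 100 s post-agonist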
MrgX1 antagonist: antagonists of human MrgX1 receptor, primary screen, HEK293 cells, Fluo-4 calcium flux. 310,000 compounds, 1.3% hits. B-score at 10 µM. Mas-related G-protein coupled receptor member X1 (Homo sapiens), Q96LB2. BAM8-22 antagonism; active compounds read low;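 active = calcium-response B-score plate-corrected more than 3 library SD below zero, starting fluorescence within 5 deviations, no agonist response on first addition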;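 also: peak minus trough fluorescence over baseline after final BAM8-22 challenge near maximal dose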
MrgX1 ant reconf: MrgX1 receptor antagonists, duplicate retest, confirmation, HEK293 cells, Fluo-4 calcium flux; AID 602420, 2012; 2,300 compounds, 19% hits; remaining BAM8-22 calcium response % of control (active compounds read low), % at 10 µM; shares compounds with MrgX1 antagonist; BAM8-22 calcium flux; active compounds read low;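 active = remaining agonist calcium response no higher than 100% minus 3 SD of agonist-only control wells, with starting fluorescence near control levels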;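 also: agonist BAM8-22 given at a near maximal EC90 to ECmax level; peak minus minimum fluorescence divided by baseline after agonist addition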
HEK293 Ca flux: nonspecific calcium signal in parental HEK293, confirmation, counter-screen for MrgX1 antagonist project, parental HEK293 cells, Fluo-4 calcium flux | shares compounds with MrgX1 antagonist | Fluo-4 calcium fluorescence, FDSS | fluorescence ratio F(max-min)/F0 at 10 µM | 4,000 compounds, 2% hits | AID 624111, 2012;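 active = duplicate-averaged calcium fluorescence ratio at least three times the standard deviation of buffer wells, a nonspecific response in parental cells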
HEK293 Ca counter: calcium response in parental HEK293 cells, primary screen, counter-screen for MrgX1 allosteric activator project, cell-based, Fluo-4 calcium flux, duplicate; 4,000 compounds, 0.4% hits; AID 624114, 2012; fluorescence ratio F(max-min)/F0 at 10 µM; shares compounds with MrgX1 antagonist; Fluo-4 fluorescence ratio; active compounds read high;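 active = calcium fluorescence ratio, averaged over duplicates, at least 3 SD of the buffer-well ratio, meaning a nonspecific response in receptor-free cells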;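 also: untransfected parental HEK293 lacking MrgX1 used as counterscreen for MrgX1 allosteric activators; fluorescence change taken during the second addition on a kinetic imager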
HEK293 Ca cntr2: calcium response in parental HEK293 cells, primary screen, counter-screen for MrgX1 agonist project, cell-based, Fluo-4 calcium flux, duplicate, agonist mode; shares compounds with MrgX1 antagonist; Fluo-4 calcium fluorescence (FDSS); active compounds read high; fluorescence ratio F(max-min)/F0 at 10 µM; 4,000 compounds, 8.7% hits; AID 624115, 2012;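 active = calcium fluorescence ratio at least three times the spread of buffer wells, meaning a non-specific response in parental cells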
An asterisk follows results filed as active; i = inactive; · = no result given. Rows were chosen to be rich in hits. Some 3.5% of all compounds tested hit in one or more screens of this group.

SMILES	RGS4 inh	MrgX1 agonist	MrgX1 allo act	RGS4 pot	MrgX1 antagonist	MrgX1 ant reconf	HEK293 Ca flux	HEK293 Ca counter	HEK293 Ca cntr2
CNc1cccc2c1C(=O)c1ccccc1C2=O	i	i	i	i	i	·	·	·	·
COc1cc(C2NCCc3c2[nH]c2ccccc32)ccc1OC(C)C (stereo not drawn)	i	i	i	i	i	·	·	·	·
CCc1ccc(N2CC(C(=O)Nc3cc(C)ccc3F)CC2=O)cc1 (stereo not drawn)	i	i	i	i	-6.9*	i	i	i	i
COc1cccc(OCCCOc2ccccc2C(C)C)c1	i	i	i	i	-6.9*	i	i	i	i
CCCCCC(=O)NNC(=O)c1c(O)c2ccccc2n(CC)c1=O	i	i	i	i	i	·	·	·	·
Cc1ccsc1-c1nc(CSCC(=O)NCc2ccc3c(c2)OCO3)c(C)o1	i	i	i	i	-4.8*	i	i	i	51*
Cc1[nH]c2ccccc2c1-c1nc(-c2ccc(Cl)cc2)nnc1-c1ccccc1	i	i	i	i	i	·	·	·	·
COc1ccccc1Nc1ncccc1C(=O)O	i	i	i	i	-8.5*	77%*	i	i	i
O=C(NC(=S)Nc1ccccc1N1CCOCC1)c1cccs1	i	i	i	i	-4.7*	i	i	i	i
O=C(NCCC1=CCCCC1)c1ccc(F)cc1	i	i	i	i	-6.2*	i	i	i	i
Cc1cc(C)n2ncc(C(=O)Nc3cccc(O)c3)c2n1	i	i	i	i	-5.9*	i	i	i	i
Cc1cccc(NC(=O)CSCC(=O)OCc2ccccn2)c1	i	i	i	i	i	·	·	·	·
COc1cccc(S(=O)(=O)Nc2cccc(C(=O)N3CCCC3)c2)c1	i	i	i	i	i	·	·	·	·
CN1CCN(S(=O)(=O)c2cccc(C(=O)Nc3ccccc3N3CCCC3)c2)CC1	i	i	i	i	-4.6*	i	i	i	i
COc1ccccc1NC(=O)CSc1ccc(-c2ccc(-n3ccnc3)cc2)nn1	i	i	i	i	-5.1*	i	i	i	i
CN(C)c1ccc(/C=N/N2CCN(c3ccccn3)CC2)cc1	i	i	i	i	i	·	·	·	·
O=C(COc1ccccc1)Nc1sc2c(c1C(=O)NCc1cccnc1)CCCC2	i	i	i	i	i	·	·	·	·
COc1ccc(C(C)=O)cc1CSCc1cc(C(C)=O)ccc1OC	i	i	i	i	i	·	·	·	·
NC(=O)c1ccc(NC(=O)C2CCCO2)cc1 (stereo not drawn)	i	i	i	i	-5.9*	i	i	i	i
O=C(C[C@H]1C(=O)N(CCc2ccccc2)C[C@@H]1Cc1ccccc1)Nc1ccccc1	i	i	i	i	i	·	·	·	·
